Laboratory results reported in PubChem BioAssay.
Activity calls are given as the source filed them. Cut-off read from the data, not from the text of the source, unless noted: active = inhibition above about 30%; inactive = the rest.

How the values were obtained:
[1] = reducers of endogenous Her2 protein level, primary screen, SKBR3 breast tumor cells, AlphaScreen, ATP viability (AID 461;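 active = Her2 level under about 52% in both replicate screens, with viability over 70% of control, limit read from the data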;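 for Her2 level: lower value means less Her2 protein in the cells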;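 for viability: percent of carrier control wells set as 100% viability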); conditions: 18-24 h, measured here: SKBR3 viability, ATP luminescence, at 10 µM
[2] = molecular target: Receptor tyrosine-protein kinase erbB-2 (Homo sapiens) (UniProt P04626); assay: as above; conditions: 18-24 h, at 10 µM, stronger effect = lower value
[3] = SK-BR-3 cell growth inhibitors, pilot screen, 24 h, human (AID 572;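 active = viability at or below 10% of carrier control in both of two separate runs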;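 note: compound exposure lasted between 18 and 24 h rather than exactly 24 h; 100% = carrier-treated control wells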); conditions: SK-BR-3 viability, CellTiter-Glo luminescence, at 10 µM, stronger effect = lower value
[4] = HUVEC growth inhibition – cell-based, human, primary screen (AID 575;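 active = viability at or below 30% in both replicate assays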;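 note: 100% = median of untreated cell wells with 0.1% DMSO on each plate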); conditions: HUVEC proliferation, CellTiter-Glo luminescence, 72 h; at 10 µM; stronger effect = lower value
Method in brief: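 Assay system: primary human umbilical vein endothelial cells / Buffer or medium: endothelial basal medium with 2% FBS plus growth supplements / Compound dosing: one dose, 10 µM final, 0.1% DMSO / Timing: 72 h treatment at 37 °C / Signal: CTG luminescence / Benchmarks: 32 DMSO-only cell-control wells (high), 32 MePR drug-control wells (low) per plate / Plate: collagen-coated 384-well format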

[5] = growth inhibitors of H69AR lung tumor, primary screen, human, duplicate replicates (AID 580;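 active = viability at or under a set limit in both replicates, limit being median viability minus 3 SD, cut at about 48% in these data, passing the limit was not always enough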;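 note: 100% = mean luminescence of untreated wells and 0% = no signal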); conditions: H69AR lung tumor cells viability, ATP luminescence, 72 h; at 10 µM; stronger effect = lower value
[6] = reversal of MRP1-mediated doxorubicin resistance, pilot screen, H69AR cells, doxorubicin co-treatment (AID 601;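 active = viability loss from added drug above about 55%, and viability with drug at most 40%, in both replicates, limit read from the data, passing the limit was not always enough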); conditions: CellTiter-Glo, 72 h, at 10 µM; for differential viability (reversal): stronger effect = higher value
[7] = 384-well plate pilot, post-Golgi transport modulator project, inhibition of yeast transport mutant growth (AID 636; in the data active = inhibition above about 31%); conditions: absorbance 615 nm, about 18 h, stronger effect = higher value
[8] = growth suppression of yeast trafficking mutant, preliminary HTS, modulators of trafficking downstream of Golgi apparatus project, 1536-format plate, OD 615 nm (AID 637); conditions: yeast transport mutant growth, absorbance 615 nm, 18 h; stronger effect = higher value
[9] = H69AR cells + 2 uM doxorubicin, measured here: viability with 2 uM doxorubicin, stronger effect = lower value
[10] = H69AR cells, compound alone cytotoxicity

Chain of Receptor tyrosine-protein kinase erbB-2 (Homo sapiens) (P04626 whole entry, looked up): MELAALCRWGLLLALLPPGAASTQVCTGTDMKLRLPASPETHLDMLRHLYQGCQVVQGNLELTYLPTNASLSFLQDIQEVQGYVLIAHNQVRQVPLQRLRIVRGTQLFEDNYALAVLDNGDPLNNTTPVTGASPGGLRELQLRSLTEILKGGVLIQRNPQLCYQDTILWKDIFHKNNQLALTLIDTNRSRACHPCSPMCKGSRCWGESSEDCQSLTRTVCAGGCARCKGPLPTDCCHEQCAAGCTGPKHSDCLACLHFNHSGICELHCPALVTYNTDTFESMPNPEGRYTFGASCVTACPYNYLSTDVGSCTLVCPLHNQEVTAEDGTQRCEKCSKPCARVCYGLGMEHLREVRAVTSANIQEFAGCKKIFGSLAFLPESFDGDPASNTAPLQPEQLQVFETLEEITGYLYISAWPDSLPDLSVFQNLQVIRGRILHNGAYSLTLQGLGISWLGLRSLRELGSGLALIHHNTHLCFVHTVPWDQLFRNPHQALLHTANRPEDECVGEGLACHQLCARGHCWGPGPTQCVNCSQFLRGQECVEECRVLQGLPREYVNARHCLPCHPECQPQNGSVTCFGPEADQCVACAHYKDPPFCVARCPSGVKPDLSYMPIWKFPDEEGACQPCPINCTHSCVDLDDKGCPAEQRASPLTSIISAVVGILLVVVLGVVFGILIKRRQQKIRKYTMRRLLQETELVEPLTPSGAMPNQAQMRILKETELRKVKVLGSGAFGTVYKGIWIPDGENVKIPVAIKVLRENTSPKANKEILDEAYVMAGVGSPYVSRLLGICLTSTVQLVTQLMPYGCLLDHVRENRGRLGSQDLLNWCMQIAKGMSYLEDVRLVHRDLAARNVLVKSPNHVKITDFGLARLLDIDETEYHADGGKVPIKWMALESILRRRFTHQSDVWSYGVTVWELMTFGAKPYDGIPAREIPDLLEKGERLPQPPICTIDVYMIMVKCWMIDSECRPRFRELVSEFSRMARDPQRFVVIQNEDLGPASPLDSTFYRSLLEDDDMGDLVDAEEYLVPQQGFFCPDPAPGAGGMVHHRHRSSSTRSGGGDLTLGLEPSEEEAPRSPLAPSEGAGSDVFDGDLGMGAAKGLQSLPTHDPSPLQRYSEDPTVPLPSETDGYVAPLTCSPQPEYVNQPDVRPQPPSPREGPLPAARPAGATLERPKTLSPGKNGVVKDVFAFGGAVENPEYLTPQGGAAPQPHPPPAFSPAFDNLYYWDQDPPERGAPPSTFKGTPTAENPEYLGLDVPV

Compound | viability [1] | Her2 level [2] | viability [3] | viability [4] | viability [5] | differential viability (reversal) ([6]; H69AR cells + 2 uM doxorubicin) | viability [6, 9] | viability [6, 10] | inhibition [7] | inhibition [8]
COc1ccccc1C1CC(c2ccc(C)cc2)Nc2ncnn21 (stereo not given) | 107% | 116% (inactive) | 107% (inactive) | 108% (inactive) | 102% (inactive) | -16% (inactive) | 118% | 102% | 4.67% (inactive) | -3.17% (inactive)
COc1ccc(Cl)cc1C(=O)n1nc(C)cc1C | 104% | 112% (inactive) | 104% (inactive) | 93% (inactive) | 94.6% (inactive) | 1.56% (inactive) | 93% | 94.6% | 2.43% (inactive) | 9.17% (inactive)
Cn1cc(Br)c(C(=O)NC2CCCCC2)n1 | 102% | 112% (inactive) | 102% (inactive) | 96.7% (inactive) | 94.3% (inactive) | 3.45% (inactive) | 90.9% | 94.3% | 3.33% (inactive) | 0.79% (inactive)
Cn1c(SCC(=O)Nc2ccc3c(c2)OCO3)nnc1-c1cnccn1 | 106% | 82.5% (inactive) | 106% (inactive) | 93.5% (inactive) | 94.6% (inactive) | 6.5% (inactive) | 88.1% | 94.6% | -6.05% (inactive) | 2.33% (inactive)
COCCn1c(SCC(=O)N(C(C)C)C(C)C)nnc1-c1cc2ccccc2cc1O | 96% | 91.5% (inactive) | 96% (inactive) | 106% (inactive) | 88.3% (inactive) | 0.38% (inactive) | 88% | 88.3% | -1.3% (inactive) | -5.5% (inactive)
O=C(O)[C@@H]1CCCN1c1ncnc2sc3c(c12)CCC3 | 128% | 100% (inactive) | 128% (inactive) | 98.3% (inactive) | 106% (inactive) | 3.99% (inactive) | 102% | 106% | -6.8% (inactive) | 0.32% (inactive)
Cc1ccc2c(c1)CCCN2C(=O)Nc1ccc2c(c1)OCO2 | 95.5% | 79% (inactive) | 95.5% (inactive) | 84.8% (inactive) | 89.5% (inactive) | 0.28% (inactive) | 89.2% | 89.5% | -6.27% (inactive) | 6.89% (inactive)
COC(=O)c1cc2oc(C)cc2n1CC(=O)Nc1ccc(C)c(C)c1 | 85.5% | 83% (inactive) | 85.5% (inactive) | 59.5% (inactive) | 83.8% (inactive) | -3.33% (inactive) | 87.1% | 83.8% | 0.51% (inactive) | -7% (inactive)
CC(=O)c1ccc(OCC(O)CN2CC(C)OC(C)C2)cc1 (stereo not given) | 108% | 80.5% (inactive) | 108% (inactive) | 99.7% (inactive) | 105% (inactive) | 14% (inactive) | 91.3% | 105% | -5.19% (inactive) | 4.13% (inactive)
OC(CCN1CCOCC1)(c1ccc(Cl)cc1)C1CCCCC1 (stereo not given) | 82.5% | 102% (inactive) | 82.5% (inactive) | 99.6% (inactive) | 82% (inactive) | -3.7% (inactive) | 85.7% | 82% | -0.4% (inactive) | 21.5% (inactive)
CCOC(=O)C1CCN(c2c(N3CCCC(C(=O)OCC)C3)c(=O)c2=O)CC1 (stereo not given) | 103% | 119% (inactive) | 103% (inactive) | 97.1% (inactive) | 96.9% (inactive) | -3.29% (inactive) | 100% | 96.9% | 2.31% (inactive) | -2% (inactive)
CCC(c1nnnn1CCOC)N(Cc1ccc(C)cc1)Cc1cc2cc(OC)ccc2[nH]c1=O (stereo not given) | 115% | 89% (inactive) | 115% (inactive) | 71.9% (inactive) | 72.5% (inactive) | 7.76% (inactive) | 64.7% | 72.5% | -3.03% (inactive) | -1.77% (inactive)
O=C(c1cccn2c(=O)c3cc(Cl)ccc3nc12)N1CCOCC1 | 95.5% | 104% (inactive) | 95.5% (inactive) | 98% (inactive) | 116% (inactive) | 20.2% (inactive) | 96% | 116% | -3.2% (inactive) | -5.32% (inactive)
CCOC(=O)Cn1c(N2CCOCC2)nc2c1c(=O)[nH]c(=O)n2C | 106% | 85.5% (inactive) | 106% (inactive) | 89.7% (inactive) | 88.1% (inactive) | -0.31% (inactive) | 88.4% | 88.1% | -3.95% (inactive) | -6.83% (inactive)
CCOC(=O)CCCn1nc(C)n2c(cc3sccc32)c1=O | 87.5% | 94.5% (inactive) | 87.5% (inactive) | 91.8% (inactive) | 102% (inactive) | 20.7% (inactive) | 81% | 102% | -5.07% (inactive) | -3.77% (inactive)
COC(=O)Nc1nc2c(C)cccc2s1 | 114% | 88% (inactive) | 114% (inactive) | 56.1% (inactive) | 85.4% (inactive) | 11.9% (inactive) | 73.5% | 85.4% | 1.18% (inactive) | 8.33% (inactive)
Cc1cc2c(=O)n(CC(=O)N3CCN(c4ccccc4)CC3)cnc2s1 | 92% | 78% (inactive) | 92% (inactive) | 100% (inactive) | 96.5% (inactive) | 8.25% (inactive) | 88.2% | 96.5% | -2.11% (inactive) | 0.18% (inactive)
COc1cccc(CN2CCN(C(=O)c3ccco3)CC2)c1OC | 112% | 90% (inactive) | 112% (inactive) | 118% (inactive) | 103% (inactive) | 6.7% (inactive) | 96.5% | 103% | -5.14% (inactive) | 0.95% (inactive)
CCOC(=O)Cc1nn2c(=O)cc(C)nc2s1 | 116% | 111% (inactive) | 116% (inactive) | 102% (inactive) | 102% (inactive) | 2.55% (inactive) | 99.4% | 102% | -1.07% (inactive) | 1.64% (inactive)
CCn1c(=O)n(CC(=O)Nc2cc(OC)ccc2OC)c(=O)c2ccccc21 | 110% | 77% (inactive) | 110% (inactive) | 86% (inactive) | 87.4% (inactive) | 17.7% (inactive) | 69.7% | 87.4% | -0.66% (inactive) | -0.32% (inactive)
CC1=C(C)C(=O)NC(Nc2nc(C)c3cc(C)cc(C)c3n2)N1 (stereo not given) | 120% | 79.5% (inactive) | 120% (inactive) | 10.6% (active) | 17.2% (active) | 6.29% (inactive) | 10.9% | 17.2% | -3.59% (inactive) | -3% (inactive)
CCCCNC(=O)c1c(C)cc(=O)oc1C | 102% | 90.5% (inactive) | 102% (inactive) | 98.6% (inactive) | 107% (inactive) | 14.8% (inactive) | 92% | 107% | -4.53% (inactive) | -1.45% (inactive)
COC(=O)C1=C(C)NC(=O)C1(Nc1ccc(Cl)cn1)C(F)(F)F (stereo not given) | 90.5% | 83.5% (inactive) | 90.5% (inactive) | 103% (inactive) | 96.5% (inactive) | -1.2% (inactive) | 97.7% | 96.5% | -3.59% (inactive) | -5.17% (inactive)
Clc1cc2c(c(Cn3cnc4ccccc43)c1)OCOC2 | 109% | 106% (inactive) | 109% (inactive) | 87.8% (inactive) | 98% (inactive) | 6.4% (inactive) | 91.6% | 98% | -3.33% (inactive) | -5.57% (inactive)
OC(CN1CCN(c2ccccn2)CC1)Cn1c2ccccc2c2ccccc21 (stereo not given) | 100% | 114% (inactive) | 100% (inactive) | 67.2% (inactive) | 82.1% (inactive) | -10.4% (inactive) | 92.4% | 82.1% | -0.65% (inactive) | 6.5% (inactive)
CCCOc1cccc(C2/C(=C(/O)c3ccccc3)C(=O)C(=O)N2CCN(C)C)c1 (stereo not given) | 108% | 93% (inactive) | 108% (inactive) | 99.5% (inactive) | 91.6% (inactive) | 2.56% (inactive) | 89.1% | 91.6% | -6.62% (inactive) | 1.75% (inactive)
Cc1ccc(C(=O)NC2CC3CCCC(C2)N3C(=O)NC2CCCCC2)cc1 (stereo not given) | 92% | 109% (inactive) | 92% (inactive) | 111% (inactive) | 98.5% (inactive) | 7.93% (inactive) | 90.6% | 98.5% | -5.73% (inactive) | -2.1% (inactive)
Cc1sc2nc(CN3CCN(S(=O)(=O)c4cccc5nonc45)CC3)[nH]c(=O)c2c1C | 102% | 93.5% (inactive) | 102% (inactive) | 66.4% (inactive) | 87.9% (inactive) | 9.52% (inactive) | 78.4% | 87.9% | -6.05% (inactive) | 0.5% (inactive)
